In ChEMBL document CHEMBL5149984, “Discovery of HN37 as a Potent and Chemically Stable Antiepileptic Drug Candidate” (J Med Chem, 2021):

What was measured:
Mus musculus [1] = experiment: Anticonvulsant activity in po dosed MES induced Kunming mouse model of seizure; type: functional
In short: (§1)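 MES test in male KM mice. Compounds freshly suspended in 0.5% CMC-Na and given by gavage at 20 mL/kg; 160 V stimulus through ear clips. Protection scored as absence of hindlimb tonic extension; time course at 0.25, 0.5, 1 and 2 h, otherwise tested at 1 h. ED50 from dose−response by nonlinear regression; Fisher's exact test versus vehicle.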

Mus musculus [2] = species on record: Mus musculus; experiment: Anticonvulsant activity in Kunming mouse assessed as reduction in MES-induced seizure after 1 hr; type: functional; in short: as §1
Mus musculus [3] = species on record: Mus musculus; experiment: Anticonvulsant activity in C57BL/6 mouse 6 Hz seizure model at 32 mA measured after 1 hr; type: functional
[4] = biological target: Potassium voltage-gated channel subfamily KQT member 2 (Rattus norvegicus) (UniProt O88943); experiment: Agonist activity at rat Kv7.2 channel expressed in CHO cells assessed as shift of half voltage of maximal activation at 10 uM by whole cell patch clamp based electrophysiological method; details: filed as agonist
In short: (§2)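 Rat KCNQ2 cotransfected with EGFP plasmid by Lipofectamine 3000 into CHO cells (DMEM/F12, 10% FBS; split 24 h before transfection). Whole-cell recording at room temperature. Pipette: 145 mM KCl, 1 mM MgCl2, 5 mM EGTA, 10 mM HEPES, 5 mM MgATP, pH 7.3. Bath, constantly perfused: 140 mM NaCl, 5 mM KCl, 2 mM CaCl2, 1.5 mM MgCl2, 10 mM glucose, 10 mM HEPES, pH 7.4. Signals filtered at 1 kHz. Compound at 10 μM. I/I0 is outward current amplitude with over without compound. ΔV1/2 is the shift in V1/2 from Boltzmann fits of activation curves. Mean ± SEM.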

[5] = Neurotoxicity in Kunming mouse assessed as motor impairment rate at 60 mg/kg, po after 1 hr by rotarod test; type: toxicity, organism-based; details: in vivo
In short: (§3)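 Male KM mice dosed intragastrically with compound freshly suspended in 0.5% CMC-Na. Rotarod performance scored 1 h after dosing as the fraction of animals showing motor impairment. Fisher's exact test versus vehicle; TD50 from nonlinear dose−response fit.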

[6] = biological target: Potassium voltage-gated channel subfamily KQT member 2/member 3 (Rattus norvegicus, UniProt O88943+O88944); experiment: Agonist activity at rat KCNQ2/3 channel expressed in CHO cells by patch clamp method; type: cell-based
In short: (§4)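 Whole-cell patch clamp at room temperature on CHO cells (DMEM/F12, 10% FBS) transiently co-transfected with EGFP and hKCNQ1, rKCNQ2, rKCNQ3 A278T, hKCNQ4 or hKCNQ5; KCNQ2/3 at 1:1 cDNA ratio. Pipette solution 145 mM KCl, 5 mM MgATP, pH 7.3; bath 140 mM NaCl, 5 mM KCl, pH 7.4, under perfusion. V1/2 from Boltzmann fits; I/I0 is current amplitude with versus without compound; n = 4−6.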

[7] = biological target: Potassium voltage-gated channel subfamily KQT member 2 (Rattus norvegicus, UniProt O88943); experiment: Agonist activity at rat KCNQ2 channel expressed in CHO cells by patch clamp method; type: cell-based; in short: as §4
Mus musculus [8] = species on record: Mus musculus; experiment: Anticonvulsant activity in Kunming mouse assessed as reduction in Sc-PTZ induced seizure after 1 hr; type: functional
In short: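 sc-PTZ test in male KM mice. Compound suspended in 0.5% CMC-Na and given orally 1 h before PTZ (freshly dissolved in normal saline, 100 mg/kg). Protection against clonic seizures scored; ED50 by nonlinear regression.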

Mus musculus [9] = species on record: Mus musculus; experiment: Anticonvulsant activity in C57BL/6 mouse 6 Hz seizure model at 44 mA measured after 1 hr; type: functional
[10] = biological target: Potassium voltage-gated channel subfamily KQT member 2 (Rattus norvegicus) (UniProt O88943); experiment: Agonist activity at rat Kv7.2 channel expressed in CHO cells assessed as amplitude change of outward current at 10 uM by whole cell patch clamp based electrophysiological method; details: filed as agonist; in short: as §2
Mus musculus [11] = species on record: Mus musculus; experiment: Anticonvulsant activity in MES induced Kunming mouse model of seizure assessed as EC50 in plasma; type: functional, organism-based
In short: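 After the MES test in KM mice (oral dosing in 0.5% CMC-Na, 1 h), animals were killed immediately and plasma and brain concentrations were measured by LC−MS/MS. EC50 from concentration−response curves of protection against plasma concentration, by nonlinear regression.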

CHO = experiment: Agonist activity at rat KCNQ3 A278T mutant expressed in CHO cells assessed as shift of half voltage of maximal activation at 0.1 uM by patch clamp method; type: cell-based; details: filed as agonist; in short: as §4
[12] = Ratio of AUC(0 to t) in Kunming mouse brain to plasma at 5 mg/kg, po measured upto 24 hrs by LC-MS/MS method; type: ADME, organism-based; details: brain and plasma
In short: (§5)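 Male KM mice (18−24 g) fasted 12 h before and 2 h after dosing, given 5 mg/kg orally in 5% DMSO/5% Tween 80/90% normal saline (n = 3 per time point). Aortic blood taken at 0.25–24 h and whole brain collected. Acetonitrile extraction with internal standard, then LC−MS/MS. Bioavailability calculated against the 2 mg/kg i.v. arm.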

[13] = Half life in Sprague-Dawley rat at 2 mg/kg, po measured upto 24 hrs by LC-MS/MS method; type: ADME, organism-based; details: in vivo
In short: (§6)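 Male SD rats (180−220 g) given single oral doses of 2, 6 and 20 mg/kg; handled as in the mouse PK study (fasted 12 h before and 2 h after dosing, 5% DMSO/5% Tween 80/90% saline formulation). In a separate 6 mg/kg p.o. set, blood and brain were sampled together. Plasma and brain levels by LC−MS/MS.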

[14] = Neurotoxicity in Kunming mouse assessed as motor impairment rate at 90 mg/kg, po after 1 hr by rotarod test; type: toxicity, organism-based; details: in vivo; in short: as §3
[15] = Tmax in Sprague-Dawley rat brain at 6 mg/kg, po measured upto 24 hrs by LC-MS/MS method; type: ADME, organism-based
In short: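 Male SD rats (180–220 g) dosed orally at 2, 6 and 20 mg/kg, handled like the mice: fasting, 5% DMSO/5% Tween 80/saline vehicle, acetonitrile extraction, LC-MS/MS of plasma. In a separate set at 6 mg/kg p.o., blood and brain were sampled together.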

[16] = AUC(0 to t) in Sprague-Dawley rat at 20 mg/kg, po measured upto 24 hrs by LC-MS/MS method; type: ADME, organism-based; parameters: dose 20 mg/kg, time < 24 hrs, route po; details: in vivo
In short: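 Male SD rats (180−220 g) dosed orally at 2, 6 or 20 mg/kg in escalating fashion, handled as in the mouse study: 12 h fast, acetonitrile extraction of plasma, LC−MS/MS quantification. AUC0−t by trapezoidal method to the last measurable concentration.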

CYP2C19 = CYP2C19 (Homo sapiens, UniProt P33261); experiment: Ratio of IC50 for human liver microsome CYP2C19 in absence of NADPH to IC50 for human liver microsome CYP2C19 in presence of NADPH; details: liver microsomes, read-out: Ratio IC50
[17] = Cmax in Sprague-Dawley rat at 6 mg/kg, po measured upto 24 hrs by LC-MS/MS method; type: ADME, organism-based; parameters: time < 24 hrs, dose 6 mg/kg, route po; details: in vivo; in short: as §6
[18] = Half life in Kunming mouse brain at 5 mg/kg, po measured upto 24 hrs by LC-MS/MS method; type: ADME, organism-based; in short: as §5

Sequence of Potassium voltage-gated channel subfamily KQT member 2 (Rattus norvegicus) (O88943 whole entry, the tested form may be a part): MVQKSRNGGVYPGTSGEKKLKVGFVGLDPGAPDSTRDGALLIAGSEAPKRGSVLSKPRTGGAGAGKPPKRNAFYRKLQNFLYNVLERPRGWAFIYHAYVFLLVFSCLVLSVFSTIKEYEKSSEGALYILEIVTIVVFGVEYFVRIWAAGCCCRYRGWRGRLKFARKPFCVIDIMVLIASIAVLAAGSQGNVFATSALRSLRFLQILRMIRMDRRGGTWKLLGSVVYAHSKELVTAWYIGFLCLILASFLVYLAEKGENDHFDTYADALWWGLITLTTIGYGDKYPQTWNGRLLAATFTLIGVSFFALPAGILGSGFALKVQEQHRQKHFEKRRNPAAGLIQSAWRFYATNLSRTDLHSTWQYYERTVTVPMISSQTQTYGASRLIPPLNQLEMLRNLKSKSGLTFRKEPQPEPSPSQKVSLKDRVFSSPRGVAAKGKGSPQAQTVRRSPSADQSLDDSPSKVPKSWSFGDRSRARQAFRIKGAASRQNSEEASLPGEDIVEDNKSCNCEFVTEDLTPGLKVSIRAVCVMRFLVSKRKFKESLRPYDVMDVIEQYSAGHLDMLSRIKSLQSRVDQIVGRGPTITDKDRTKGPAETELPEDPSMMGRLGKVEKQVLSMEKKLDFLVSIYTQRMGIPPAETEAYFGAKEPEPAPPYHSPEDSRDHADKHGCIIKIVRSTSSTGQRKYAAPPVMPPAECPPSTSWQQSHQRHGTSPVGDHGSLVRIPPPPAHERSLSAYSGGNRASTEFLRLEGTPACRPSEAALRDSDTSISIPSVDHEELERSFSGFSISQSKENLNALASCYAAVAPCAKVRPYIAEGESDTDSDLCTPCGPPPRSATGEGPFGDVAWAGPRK
Sequence of Potassium voltage-gated channel subfamily KQT member 2 (O88943 whole entry): as the sequence (O88943 whole entry, the tested form may be a part) above
Sequence of Potassium voltage-gated channel subfamily KQT member 2/member 3 (O88943 whole entry, the tested form may be a part): as above
Sequence of Potassium voltage-gated channel subfamily KQT member 2/member 3 (O88944 whole entry, the tested form may be a part): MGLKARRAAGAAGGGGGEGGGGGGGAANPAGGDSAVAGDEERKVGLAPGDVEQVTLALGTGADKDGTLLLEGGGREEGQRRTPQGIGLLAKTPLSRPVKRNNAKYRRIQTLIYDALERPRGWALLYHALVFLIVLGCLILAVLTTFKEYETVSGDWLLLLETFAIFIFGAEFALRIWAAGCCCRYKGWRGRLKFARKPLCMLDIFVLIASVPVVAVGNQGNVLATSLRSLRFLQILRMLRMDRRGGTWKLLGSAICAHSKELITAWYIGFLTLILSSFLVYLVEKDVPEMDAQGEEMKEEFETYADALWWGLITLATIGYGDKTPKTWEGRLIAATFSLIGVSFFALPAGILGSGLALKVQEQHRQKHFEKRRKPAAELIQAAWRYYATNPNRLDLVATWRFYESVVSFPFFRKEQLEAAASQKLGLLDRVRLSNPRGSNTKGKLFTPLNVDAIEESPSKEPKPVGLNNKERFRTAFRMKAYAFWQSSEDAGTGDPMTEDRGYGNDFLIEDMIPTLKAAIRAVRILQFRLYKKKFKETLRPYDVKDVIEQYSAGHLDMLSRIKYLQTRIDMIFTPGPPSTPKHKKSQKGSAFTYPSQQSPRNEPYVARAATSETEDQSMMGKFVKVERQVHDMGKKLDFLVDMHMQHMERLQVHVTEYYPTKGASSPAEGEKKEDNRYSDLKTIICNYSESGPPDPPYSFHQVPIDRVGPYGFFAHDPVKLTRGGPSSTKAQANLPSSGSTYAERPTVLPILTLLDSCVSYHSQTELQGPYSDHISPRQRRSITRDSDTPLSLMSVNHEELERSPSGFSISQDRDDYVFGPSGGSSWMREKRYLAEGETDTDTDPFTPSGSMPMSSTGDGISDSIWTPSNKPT
Sequence of CYP2C19 (P33261 whole entry): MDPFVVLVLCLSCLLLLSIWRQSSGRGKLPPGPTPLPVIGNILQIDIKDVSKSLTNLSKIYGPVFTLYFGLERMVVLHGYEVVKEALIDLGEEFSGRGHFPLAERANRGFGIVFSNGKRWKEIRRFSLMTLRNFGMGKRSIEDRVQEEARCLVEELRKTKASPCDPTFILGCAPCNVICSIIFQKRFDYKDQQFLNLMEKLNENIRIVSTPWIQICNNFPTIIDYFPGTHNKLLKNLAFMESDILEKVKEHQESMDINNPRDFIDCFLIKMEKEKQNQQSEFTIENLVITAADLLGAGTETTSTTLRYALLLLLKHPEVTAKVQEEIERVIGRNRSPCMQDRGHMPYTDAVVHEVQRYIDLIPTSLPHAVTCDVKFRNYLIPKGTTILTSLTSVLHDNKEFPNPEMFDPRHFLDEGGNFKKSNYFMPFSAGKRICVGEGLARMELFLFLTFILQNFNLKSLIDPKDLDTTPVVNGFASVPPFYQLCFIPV

## CCOC(=O)Nc1ccc(NCc2ccc(F)cc2)cc1N [EZOGABINE]
Mus musculus [1]
  ED50: 38.6 mg/kg
Mus musculus [2]
  ED50: 38.6 mg/kg
Mus musculus [3]
  ED50: 65.9 mg/kg
[4]
  Activity: -33.2 mV
[5]
  Activity: Non-Toxic
[6]
  EC50: 4150 nM
[7]
  EC50: 2040 nM
Mus musculus [8]
  ED50: > 56 mg/kg
Mus musculus [9]
  ED50: 102 mg/kg
[10]
  Activity: 1.79
Mus musculus [11]
  EC50: 20000 nM

## C#CCN(Cc1ccc(F)cc1)c1cc(C)c(NC(=O)OC)c(C)c1
Mus musculus [1]
  ED50: 1.9 mg/kg
CHO
  Activity: -43.1 mV
[12]
  Kp at 24 h: 2.23
[13]
  half-life: 1.72 h
Mus musculus [2]
  ED50: 1.9 mg/kg
Mus musculus [3]
  ED50: 16.8 mg/kg
[4]
  Activity: -38.5 mV
[5]
  Activity: Non-Toxic
[6]
  EC50: 33.1 nM
[7]
  EC50: 37 nM
Mus musculus [8]
  ED50: 9.8 mg/kg
[14]
  Activity: 62.5%
[15]
  Tmax: 0.25 h
[16]
  AUC(0-t) at 24 h: 1920 ng·h/mL
CYP2C19
  IC50 shift: < 1.5
Mus musculus [9]
  ED50: 29.9 mg/kg
[10]
  Activity: 4.75
[17]
  Cmax: 264 ng/mL
[18]
  half-life: 1.95 h
Mus musculus [11]
  EC50: 50 nM
